In ChEMBL document CHEMBL1141070, “Synthesis and biological activity of flurbiprofen analogues as selective inhibitors of beta-amyloid(1)(-)(42) secretion” (J Med Chem, 2005):
pIC50: −log10 of the molar value.

Columns and labels:
[1] = molecular target: T1, Prostaglandin G/H synthase 1 (Rattus norvegicus, UniProt Q63921); assay: Concentration required to inhibit cyclooxygenase-1 in rat blood
T1 sequence (Q63921 whole entry): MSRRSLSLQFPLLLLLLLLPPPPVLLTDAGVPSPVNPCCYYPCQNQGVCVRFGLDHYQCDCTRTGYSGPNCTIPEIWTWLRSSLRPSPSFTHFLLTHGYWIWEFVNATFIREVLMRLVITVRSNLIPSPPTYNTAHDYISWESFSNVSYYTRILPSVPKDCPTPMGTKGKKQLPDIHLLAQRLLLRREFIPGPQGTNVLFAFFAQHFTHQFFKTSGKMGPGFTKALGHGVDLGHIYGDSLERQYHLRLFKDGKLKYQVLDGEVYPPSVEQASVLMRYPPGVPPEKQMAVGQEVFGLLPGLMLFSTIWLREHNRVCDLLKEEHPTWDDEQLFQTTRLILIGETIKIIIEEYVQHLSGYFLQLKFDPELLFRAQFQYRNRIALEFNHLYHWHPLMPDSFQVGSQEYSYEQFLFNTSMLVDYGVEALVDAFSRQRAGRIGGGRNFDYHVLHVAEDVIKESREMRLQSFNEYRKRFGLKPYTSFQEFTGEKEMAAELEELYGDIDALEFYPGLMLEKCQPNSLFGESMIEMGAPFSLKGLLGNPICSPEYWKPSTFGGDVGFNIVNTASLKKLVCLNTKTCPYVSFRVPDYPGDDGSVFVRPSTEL
Outline: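 Fresh rat whole blood was preincubated 1 h at 37 °C with compound (100 μM or a concentration series; DMSO 0.3% final). It was then stimulated 30 min with the Ca²⁺ ionophore A23187. Thromboxane B2 in the plasma was measured by radioimmunoassay.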

[2] = molecular target: T2, Amyloid-beta precursor protein (Homo sapiens, UniProt P05067); assay: Inhibitory concentration against beta-amyloid-42 (Abeta42) secretion was evaluated in human neuroglioma cells (H4-APP695NL); type: functional, cell-based
Outline: (§1)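 H4-APP695NL human neuroglioma cells (APP695 Swedish K595N/M596L) seeded at 2 × 10^5/well and grown 24 h to confluence. Increasing compound concentrations added overnight; DMSO 1% as vehicle. Supernatant Aβ42 or Aβ40 measured by electrochemiluminescence immunoassay: biotinylated 4G8 plus C-terminus-specific rabbit antibodies, captured on streptavidin beads.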
Target sequence in this assay (P05067 18-770 limits assumed): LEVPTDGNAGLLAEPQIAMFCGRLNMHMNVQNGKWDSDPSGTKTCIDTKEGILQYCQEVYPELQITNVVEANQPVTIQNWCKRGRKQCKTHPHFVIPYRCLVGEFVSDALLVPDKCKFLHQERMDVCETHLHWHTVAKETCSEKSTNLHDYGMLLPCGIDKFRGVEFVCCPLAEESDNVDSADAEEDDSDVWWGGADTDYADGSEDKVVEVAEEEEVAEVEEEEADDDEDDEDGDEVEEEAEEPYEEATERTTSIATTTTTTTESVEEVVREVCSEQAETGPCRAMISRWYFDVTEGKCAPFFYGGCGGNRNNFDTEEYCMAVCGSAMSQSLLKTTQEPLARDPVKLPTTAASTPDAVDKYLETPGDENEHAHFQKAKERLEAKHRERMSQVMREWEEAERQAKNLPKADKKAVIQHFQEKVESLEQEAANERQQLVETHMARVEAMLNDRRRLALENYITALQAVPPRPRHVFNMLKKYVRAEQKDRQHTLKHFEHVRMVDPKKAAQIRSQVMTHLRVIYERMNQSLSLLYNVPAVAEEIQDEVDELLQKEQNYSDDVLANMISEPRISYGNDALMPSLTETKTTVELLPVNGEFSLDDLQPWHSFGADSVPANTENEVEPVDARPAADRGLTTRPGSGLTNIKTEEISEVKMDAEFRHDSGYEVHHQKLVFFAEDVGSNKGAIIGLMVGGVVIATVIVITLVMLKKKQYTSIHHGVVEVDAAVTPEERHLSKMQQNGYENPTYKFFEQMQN

[3] = molecular target: T2, Amyloid-beta precursor protein; assay: Concentration required to inhibit A beta 40 peptide at 100 uM; outline: as §1
Target sequence in this assay (P05067 whole entry): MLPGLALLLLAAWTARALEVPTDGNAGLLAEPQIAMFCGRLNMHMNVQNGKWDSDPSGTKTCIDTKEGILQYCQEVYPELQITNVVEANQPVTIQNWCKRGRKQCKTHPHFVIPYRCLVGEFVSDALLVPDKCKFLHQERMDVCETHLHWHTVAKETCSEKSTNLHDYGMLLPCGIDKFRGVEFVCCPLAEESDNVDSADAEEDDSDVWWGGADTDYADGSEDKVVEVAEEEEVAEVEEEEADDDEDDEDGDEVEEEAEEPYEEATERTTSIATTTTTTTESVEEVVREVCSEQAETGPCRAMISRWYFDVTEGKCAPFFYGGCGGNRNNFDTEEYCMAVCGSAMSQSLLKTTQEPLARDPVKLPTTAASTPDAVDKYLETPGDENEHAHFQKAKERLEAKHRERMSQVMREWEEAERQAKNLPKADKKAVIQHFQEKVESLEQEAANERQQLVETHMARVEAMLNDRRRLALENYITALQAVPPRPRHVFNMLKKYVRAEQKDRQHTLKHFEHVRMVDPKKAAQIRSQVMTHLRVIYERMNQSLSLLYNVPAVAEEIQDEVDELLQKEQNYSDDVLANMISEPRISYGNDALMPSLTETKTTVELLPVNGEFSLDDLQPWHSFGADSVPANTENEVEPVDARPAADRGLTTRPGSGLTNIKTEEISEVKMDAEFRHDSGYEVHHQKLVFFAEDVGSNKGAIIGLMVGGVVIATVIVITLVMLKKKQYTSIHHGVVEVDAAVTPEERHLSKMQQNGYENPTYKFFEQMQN

[4] = molecular target: T2, Amyloid-beta precursor protein; conditions: at 100 µM
Target sequence in this assay (P05067 whole entry): as above

[5] = In vivo steady state metabolic clearance of the compound; conditions: rat
[6] = Concentration ratio in cerebrospinal fluid and plasma; conditions: rat
[7] = molecular target: T2, Amyloid-beta precursor protein; assay: (§2) Concentration required to inhibit A beta 40 peptide 100 uM; outline: as §1
Target sequence in this assay (P05067 whole entry): as above

[8] = Concentration ratio in cerebrospinal fluid and plasma; below lower limit of quantitation; conditions: rat
[9] = molecular target: CYP2D6 (Homo sapiens, UniProt P10635); assay: Interaction with human cytochrome P450 isoform 2D6 expressed in baculovirus-insect cells at 100 uM; type: ADME
Outline: (§3)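 Microsomes from baculovirus-insect cells expressing human CYP1A2, 2C9, 2C19, 2D6 or 3A4. Compound serially diluted with an NADPH-regenerating mix (16.3 μM NADP+, 0.83 mM glucose-6-phosphate, 0.83 mM MgCl2, 0.4 U/mL G6PDH). Pre-warmed 10 min at 37 °C, then isoform-specific substrate added in 0.35 M potassium phosphate pH 7.4. Fluorometric read-out; IC50 by nonlinear regression.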

[10] = molecular target: T3, CYP1A2 (Homo sapiens, UniProt P05177); assay: Interaction with human cytochrome P450 isoform 1A2 expressed in baculovirus-insect cells at 100 uM; type: ADME; outline: as §3
T3 sequence (P05177 whole entry): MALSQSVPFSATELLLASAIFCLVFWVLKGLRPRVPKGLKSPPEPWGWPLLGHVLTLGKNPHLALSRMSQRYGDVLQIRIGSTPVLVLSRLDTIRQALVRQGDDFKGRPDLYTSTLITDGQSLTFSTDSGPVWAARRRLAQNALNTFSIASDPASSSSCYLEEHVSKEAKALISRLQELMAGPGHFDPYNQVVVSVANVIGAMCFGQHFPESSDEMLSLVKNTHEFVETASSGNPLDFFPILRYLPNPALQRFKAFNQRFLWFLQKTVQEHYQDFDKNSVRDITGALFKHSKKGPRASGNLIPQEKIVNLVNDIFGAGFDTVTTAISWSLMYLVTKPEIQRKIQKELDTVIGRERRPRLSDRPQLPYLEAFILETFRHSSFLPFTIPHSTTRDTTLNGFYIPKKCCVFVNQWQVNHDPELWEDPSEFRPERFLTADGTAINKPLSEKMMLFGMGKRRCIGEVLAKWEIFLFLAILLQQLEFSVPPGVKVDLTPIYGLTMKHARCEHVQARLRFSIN

[11] = molecular target: CYP2C9 (Homo sapiens, UniProt P11712); assay: Interaction with human cytochrome P450 isoform 2C9 expressed in baculovirus-insect cells at 100 uM; type: ADME; outline: as §3
[12] = molecular target: CYP2C19 (Homo sapiens, UniProt P33261); assay: Interaction with human cytochrome P450 isoform 2C19 expressed in baculovirus-insect cells at 100 uM; type: ADME; outline: as §3
[13] = molecular target: T4, Prostaglandin G/H synthase 1 (Rattus norvegicus) (UniProt Q63921); assay: Percent inhibition against cyclooxygenase-1 at 100 uM in rat blood
T4 sequence (whole entry): T1 sequence (Q63921 whole entry)
Outline: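 Fresh rat whole blood preincubated 1 h at 37 °C with compound (100 μM) or DMSO (0.3% final). Stimulated 30 min with A23187 calcium ionophore; plasma thromboxane B2 measured by radioimmunoassay.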

[14] = molecular target: CYP3A4 (Homo sapiens, UniProt P08684); assay: Interaction with human cytochrome P450 isoform 3A4 expressed in baculovirus-insect cells at 100 uM; type: ADME; outline: as §3
[15] = molecular target: Cytochrome P450 2C19 (Homo sapiens, UniProt P33261); assay: Interaction with human cytochrome P450 isoform 2C19 expressed in baculovirus-insect cells; type: ADME; outline: as §3
[16] = Intestinal drug absorption was estimated in vitro using human colon adenocarcinoma (Caco-2) cell monolayers; type: ADME
Outline: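 Caco-2 monolayers on polycarbonate Transwell inserts, 2 h at 37 °C. Apical and basolateral solutions analysed by LC-MS/MS (SRM). Papp = Cb·Vb/(C0·A·t).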

[17] = molecular target: Cytochrome P450 2C9 (Homo sapiens, UniProt P11712); assay: Interaction with human cytochrome P450 isoform 2C9 expressed in baculovirus-insect cells; type: ADME; outline: as §3
[18] = molecular target: Cytochrome P450 3A4 (Homo sapiens, UniProt P08684); assay: Interaction with human cytochrome P450 isoform 3A4 expressed in baculovirus-insect cells; type: ADME
Outline: (§4)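 Supersome microsomes from baculovirus-insect cells expressing human CYP1A2, 2C9, 2C19, 2D6 or 3A4 were used with isoform-specific fluorogenic substrates. Compounds were serially diluted with an NADP⁺/glucose-6-phosphate regenerating system in 0.35 M potassium phosphate, pH 7.4. Plates were prewarmed 10 min at 37 °C, reactions stopped with acetonitrile/Tris, and fluorescence read. IC50 was obtained by nonlinear regression.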

[19] = molecular target: T2, Amyloid-beta precursor protein; assay: as §2; remark: listed apart in the source
Target sequence in this assay (P05067 whole entry): as the sequence (P05067 whole entry) above

[20] = molecular target: Cytochrome P450 2D6 (Homo sapiens, UniProt P10635); assay: Interaction with human cytochrome P450 isoform 2D6 expressed in baculovirus-insect cells; type: ADME; outline: as §4
Sequence of Cytochrome P450 2D6 (P10635 whole entry, canonical isoform): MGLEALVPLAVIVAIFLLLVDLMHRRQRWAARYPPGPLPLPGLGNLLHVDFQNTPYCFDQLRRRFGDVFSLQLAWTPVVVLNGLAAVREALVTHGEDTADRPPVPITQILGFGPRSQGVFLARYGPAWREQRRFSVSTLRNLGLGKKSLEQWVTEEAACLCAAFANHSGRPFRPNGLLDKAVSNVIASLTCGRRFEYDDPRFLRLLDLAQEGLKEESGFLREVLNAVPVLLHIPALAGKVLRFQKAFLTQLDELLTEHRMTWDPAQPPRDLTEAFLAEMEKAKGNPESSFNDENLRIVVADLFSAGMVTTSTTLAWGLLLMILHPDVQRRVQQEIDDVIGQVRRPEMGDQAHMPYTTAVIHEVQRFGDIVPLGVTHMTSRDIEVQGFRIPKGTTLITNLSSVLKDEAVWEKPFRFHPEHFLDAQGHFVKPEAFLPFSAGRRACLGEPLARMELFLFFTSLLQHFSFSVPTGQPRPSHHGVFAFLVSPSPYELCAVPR

Sequence of Cytochrome P450 2C19 (P33261 whole entry, canonical isoform): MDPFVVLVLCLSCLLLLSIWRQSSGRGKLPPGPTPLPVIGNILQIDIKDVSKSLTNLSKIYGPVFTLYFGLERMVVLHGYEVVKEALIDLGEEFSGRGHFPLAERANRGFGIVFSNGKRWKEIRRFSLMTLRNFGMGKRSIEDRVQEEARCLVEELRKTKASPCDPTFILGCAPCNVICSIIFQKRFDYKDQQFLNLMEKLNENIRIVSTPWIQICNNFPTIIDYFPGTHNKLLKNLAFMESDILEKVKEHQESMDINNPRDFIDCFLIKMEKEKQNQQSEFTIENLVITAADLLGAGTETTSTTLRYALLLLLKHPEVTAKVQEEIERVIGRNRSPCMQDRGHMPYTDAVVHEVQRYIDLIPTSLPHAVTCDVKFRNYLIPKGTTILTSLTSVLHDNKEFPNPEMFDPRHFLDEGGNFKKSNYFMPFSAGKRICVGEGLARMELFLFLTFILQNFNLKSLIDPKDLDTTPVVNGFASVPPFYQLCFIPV
Sequence of Cytochrome P450 2C9 (P11712 whole entry, canonical isoform): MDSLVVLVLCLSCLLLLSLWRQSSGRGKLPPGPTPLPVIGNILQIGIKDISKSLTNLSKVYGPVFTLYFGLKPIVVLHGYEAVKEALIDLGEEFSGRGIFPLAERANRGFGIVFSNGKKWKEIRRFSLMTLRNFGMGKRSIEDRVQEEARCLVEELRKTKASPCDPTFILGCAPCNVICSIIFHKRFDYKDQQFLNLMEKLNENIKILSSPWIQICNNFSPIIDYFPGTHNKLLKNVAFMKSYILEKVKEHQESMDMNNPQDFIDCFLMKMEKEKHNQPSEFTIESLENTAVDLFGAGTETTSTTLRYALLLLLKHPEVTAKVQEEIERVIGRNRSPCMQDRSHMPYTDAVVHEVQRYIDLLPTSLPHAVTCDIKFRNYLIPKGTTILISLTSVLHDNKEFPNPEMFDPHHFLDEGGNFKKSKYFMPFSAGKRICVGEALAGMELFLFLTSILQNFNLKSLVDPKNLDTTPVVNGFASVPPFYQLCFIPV
Sequence of Cytochrome P450 3A4 (P08684 whole entry, canonical isoform): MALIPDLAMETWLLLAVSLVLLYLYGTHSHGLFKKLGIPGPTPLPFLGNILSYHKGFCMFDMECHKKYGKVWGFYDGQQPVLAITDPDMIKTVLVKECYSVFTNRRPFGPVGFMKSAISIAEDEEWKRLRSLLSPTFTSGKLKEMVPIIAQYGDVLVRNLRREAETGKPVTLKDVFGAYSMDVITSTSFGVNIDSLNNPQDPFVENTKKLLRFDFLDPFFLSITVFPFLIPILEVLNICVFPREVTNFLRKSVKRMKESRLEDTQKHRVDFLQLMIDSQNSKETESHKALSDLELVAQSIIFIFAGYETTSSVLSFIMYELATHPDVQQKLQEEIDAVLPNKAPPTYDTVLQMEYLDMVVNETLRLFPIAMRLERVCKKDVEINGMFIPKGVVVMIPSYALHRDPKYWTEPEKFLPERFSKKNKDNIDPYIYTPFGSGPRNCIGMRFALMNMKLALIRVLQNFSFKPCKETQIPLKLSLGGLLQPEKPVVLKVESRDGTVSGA
Sequence of CYP3A4 (P08684 whole entry, canonical isoform): as above
Sequence of CYP2D6 (P10635 whole entry, canonical isoform): as the sequence (P10635 whole entry, canonical isoform) above
Sequence of CYP2C19 (P33261 whole entry, canonical isoform): as the sequence (P33261 whole entry, canonical isoform) above
Sequence of CYP2C9 (P11712 whole entry, canonical isoform): as the sequence (P11712 whole entry, canonical isoform) above

SMILES	pIC50 [2]	inhibition [4]	Clearance [5]	Ratio [6]	further results
C[C@@H](C(=O)O)c1ccc(-c2ccccc2)c(F)c1 [TARENFLURBIL]	3.55				pIC50 [1]: 4.36
COC(=O)C(C)c1ccc(-c2cc(Cl)cc(Cl)c2)c(F)c1 (stereo unspecified)					inhibition [3]: 45%
CC(C(=O)O)c1ccc(-c2ccccc2C(F)(F)F)c(F)c1 (stereo unspecified)		25%			
CC(C(=O)O)c1ccc(-c2ccc3c(c2)OCO3)c(F)c1 (stereo unspecified)	3.68	42%			
CC(C(N)=O)c1ccc(-c2cc(Cl)cc(Cl)c2)c(F)c1 (stereo unspecified)	4.19	70%	193 mL/h	19%	pIC50 [7]: 4.92
O=C(O)C1(c2ccc(-c3ccc(C4CCOCC4)cc3)c(F)c2)CC1		52%	39 mL/h		Ratio [8]: Below LLOQ
CC(C(=O)O)c1ccc(-c2cccc(Cl)c2)c(F)c1 (stereo unspecified)		58%			
CC(C)(C(=O)O)c1ccc(-c2ccc(C(F)(F)F)cc2)c(F)c1	4.15	58%			
O=C(O)C1(c2ccc(-c3ccc(OC4CCOCC4)cc3)c(F)c2)CC1		28%	70.5 mL/h	1.1%	
CC(C(=O)NO)c1ccc(-c2ccc(C(F)(F)F)cc2)c(F)c1 (stereo unspecified)		31%			
CC(c1ccc(-c2ccc(C(F)(F)F)cc2)c(F)c1)c1nnn[nH]1 (stereo unspecified)	3.94	43%			inhibition at 100 µM [9]: > 50%; inhibition at 100 µM [10]: > 50%; inhibition at 100 µM [11]: > 50%; inhibition at 100 µM [12]: > 50%; inhibition [13]: 9%; inhibition at 100 µM [14]: > 50%
CC(C(=O)O)c1ccc(-c2ccc(O)cc2)c(F)c1 (stereo unspecified)		27%			
COc1ccc(-c2ccc(C(C)C(=O)O)cc2F)cc1 (stereo unspecified)	4.17	67%			pIC50 [15]: 4.06; Papp [16]: > 5 ×10⁻⁶ cm/s
O=C(O)C1(c2ccc(-c3ccccc3)c(F)c2)CC1		40%	9.8 mL/h	2.3%	IC50 [17]: 83 µM; Papp [16]: > 5 ×10⁻⁶ cm/s; inhibition [13]: 26%
O=C(O)C1(c2ccc(-c3ccc(-c4ccc(F)cc4)c(F)c3)c(F)c2)CC1	4.24	75%	8.1 mL/h	1.8%	pIC50 [15]: 4.34; pIC50 [17]: 5.15; Papp [16]: < 1 ×10⁻⁶ cm/s; inhibition [13]: 18%; pIC50 [18]: 4.42; inhibition [19]: 32%
CC1(C)CCC(c2ccc(-c3ccc(C4(C(=O)O)CC4)cc3F)cc2)CC1	4.34	75%	145.8 mL/h	Below LLOQ	pIC50 [15]: 4.89; pIC50 [17]: 4.77; pIC50 [20]: 5.28; Papp [16]: < 1 ×10⁻⁶ cm/s; inhibition [13]: 17%; pIC50 [18]: 4.08; pIC50 [7]: 4.00
